Key:
[1] = biological target: T1, Mitogen-activated protein kinase kinase kinase 2 (Homo sapiens) (UniProt Q9Y2U5); experiment: Inhibition of MAP3K2 Lys1 labeling site harbouring VYLCYDVDTGRELAVKQVQFDPDSPETSKEVNALECEIQLLK in human A-375 cells at 0.05 uM by KiNativ Profiling analysis relative to control; assay type: cell-based
T1 sequence (whole entry): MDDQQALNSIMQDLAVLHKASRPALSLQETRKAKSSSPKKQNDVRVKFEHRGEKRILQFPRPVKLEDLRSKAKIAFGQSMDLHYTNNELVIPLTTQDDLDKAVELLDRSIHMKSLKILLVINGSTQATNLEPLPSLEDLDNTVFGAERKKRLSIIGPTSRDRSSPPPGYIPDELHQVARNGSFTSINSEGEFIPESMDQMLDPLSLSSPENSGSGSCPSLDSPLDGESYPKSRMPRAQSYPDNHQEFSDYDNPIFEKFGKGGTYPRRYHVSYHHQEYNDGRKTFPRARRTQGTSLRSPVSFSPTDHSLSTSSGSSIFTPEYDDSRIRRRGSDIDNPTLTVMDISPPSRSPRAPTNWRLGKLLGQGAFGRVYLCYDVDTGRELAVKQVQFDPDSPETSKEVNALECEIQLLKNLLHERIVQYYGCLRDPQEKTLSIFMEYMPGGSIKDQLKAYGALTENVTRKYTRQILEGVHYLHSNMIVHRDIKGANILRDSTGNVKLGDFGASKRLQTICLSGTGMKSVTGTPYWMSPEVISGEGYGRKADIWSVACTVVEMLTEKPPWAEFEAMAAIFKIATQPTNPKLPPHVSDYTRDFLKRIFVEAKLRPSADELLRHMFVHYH

[2] = biological target: Cyclin-dependent kinase 17 (Homo sapiens) (UniProt Q00537); experiment: Inhibition of PCTAIRE2 Lys1 labeling site harbouring SKLTENLVALKEIR in human A-375 cells at 5 uM by KiNativ Profiling analysis relative to control; assay type: cell-based
[3] = biological target: DNA-PK/Ku70/Ku85 (Homo sapiens) (UniProt P78527+P12956+P13010); experiment: Inhibition of DNAPK ATP labeling site harbouring GHDEREHPFLVKGGEDLRQDQR in human A-375 cells at 5 uM by KiNativ Profiling analysis relative to control; assay type: cell-based
Summary of the method: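 Live A375 melanoma cells were treated with compound at 0.5 or 5 μM, then lysed. Lysates were labeled with a lysine-reactive ATP or ADP-biotin probe. The read-out was protection of each kinase probe-labeling site from labeling, relative to control.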

[4] = biological target: Serine/threonine-protein kinase 38 (Homo sapiens) (UniProt Q15208); experiment: Inhibition of NDR1 Lys2 labeling site in human A-375 cells at 0.5 uM by KiNativ Profiling analysis relative to control; assay type: cell-based
[5] = biological target: Interferon-induced, double-stranded RNA-activated protein kinase (Homo sapiens) (UniProt P19525); experiment: Inhibition of PKR Lys2 labeling site in human A-375 cells at 5 uM by KiNativ Profiling analysis relative to control; assay type: cell-based
[6] = biological target: T2, Serine/threonine-protein kinase Nek8 (Homo sapiens) (UniProt Q86SG6); experiment: Inhibition of NEK8 Lys2 labeling site in human A-375 cells at 0.05 uM by KiNativ Profiling analysis relative to control; assay type: cell-based
T2 sequence (whole entry): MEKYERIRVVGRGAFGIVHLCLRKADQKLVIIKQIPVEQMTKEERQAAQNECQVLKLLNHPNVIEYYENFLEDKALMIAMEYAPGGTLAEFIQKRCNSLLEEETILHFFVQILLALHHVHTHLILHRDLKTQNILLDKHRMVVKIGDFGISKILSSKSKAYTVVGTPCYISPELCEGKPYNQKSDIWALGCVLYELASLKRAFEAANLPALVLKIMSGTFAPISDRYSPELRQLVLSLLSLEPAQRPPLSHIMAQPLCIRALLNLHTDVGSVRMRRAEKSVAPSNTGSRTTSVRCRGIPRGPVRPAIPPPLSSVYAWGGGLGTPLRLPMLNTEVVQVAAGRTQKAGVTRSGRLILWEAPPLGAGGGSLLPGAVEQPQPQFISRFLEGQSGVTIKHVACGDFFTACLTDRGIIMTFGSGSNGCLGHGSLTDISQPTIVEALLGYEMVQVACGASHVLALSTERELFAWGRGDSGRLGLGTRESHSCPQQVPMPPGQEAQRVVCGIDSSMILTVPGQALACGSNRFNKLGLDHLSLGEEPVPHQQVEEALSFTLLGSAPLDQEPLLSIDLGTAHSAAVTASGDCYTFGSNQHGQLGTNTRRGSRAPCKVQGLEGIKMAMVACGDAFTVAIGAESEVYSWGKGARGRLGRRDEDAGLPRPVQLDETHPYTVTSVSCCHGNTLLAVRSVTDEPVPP

[7] = biological target: Mitogen-activated protein kinase 14 (Homo sapiens, UniProt Q16539); experiment: Inhibition of p38 alpha Lys2 labeling site in human Huh-7 cell lysate at 1 uM by KiNativ Profiling analysis relative to control; assay type: subcellular
Sequence of Mitogen-activated protein kinase 14 (Q16539 whole entry): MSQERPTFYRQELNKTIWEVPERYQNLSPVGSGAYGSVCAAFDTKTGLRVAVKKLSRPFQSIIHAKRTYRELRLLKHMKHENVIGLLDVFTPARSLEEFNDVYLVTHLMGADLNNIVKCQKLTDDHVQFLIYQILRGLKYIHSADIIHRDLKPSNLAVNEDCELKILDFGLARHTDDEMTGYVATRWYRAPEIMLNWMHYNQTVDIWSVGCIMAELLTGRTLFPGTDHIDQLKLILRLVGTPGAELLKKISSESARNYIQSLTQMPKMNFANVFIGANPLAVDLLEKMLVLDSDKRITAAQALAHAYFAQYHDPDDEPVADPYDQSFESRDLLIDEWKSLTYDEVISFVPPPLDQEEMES

Sequence of Cyclin-dependent kinase 17 (Homo sapiens) (Q00537 whole entry, looked up): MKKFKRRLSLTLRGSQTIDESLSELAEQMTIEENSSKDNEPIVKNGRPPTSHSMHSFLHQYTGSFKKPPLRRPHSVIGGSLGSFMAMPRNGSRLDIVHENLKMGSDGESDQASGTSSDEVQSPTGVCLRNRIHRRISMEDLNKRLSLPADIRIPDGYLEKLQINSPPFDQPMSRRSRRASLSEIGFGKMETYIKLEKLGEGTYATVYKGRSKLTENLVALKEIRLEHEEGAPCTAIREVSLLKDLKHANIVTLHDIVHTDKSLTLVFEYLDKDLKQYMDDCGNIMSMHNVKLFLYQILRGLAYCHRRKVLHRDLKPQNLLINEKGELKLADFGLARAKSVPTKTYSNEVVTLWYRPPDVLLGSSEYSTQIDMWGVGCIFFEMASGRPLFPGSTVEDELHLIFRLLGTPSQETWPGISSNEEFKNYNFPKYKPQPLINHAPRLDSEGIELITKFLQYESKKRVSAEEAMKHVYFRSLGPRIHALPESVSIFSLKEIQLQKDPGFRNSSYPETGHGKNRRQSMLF
Sequence of Interferon-induced, double-stranded RNA-activated protein kinase (Homo sapiens) (P19525 whole entry): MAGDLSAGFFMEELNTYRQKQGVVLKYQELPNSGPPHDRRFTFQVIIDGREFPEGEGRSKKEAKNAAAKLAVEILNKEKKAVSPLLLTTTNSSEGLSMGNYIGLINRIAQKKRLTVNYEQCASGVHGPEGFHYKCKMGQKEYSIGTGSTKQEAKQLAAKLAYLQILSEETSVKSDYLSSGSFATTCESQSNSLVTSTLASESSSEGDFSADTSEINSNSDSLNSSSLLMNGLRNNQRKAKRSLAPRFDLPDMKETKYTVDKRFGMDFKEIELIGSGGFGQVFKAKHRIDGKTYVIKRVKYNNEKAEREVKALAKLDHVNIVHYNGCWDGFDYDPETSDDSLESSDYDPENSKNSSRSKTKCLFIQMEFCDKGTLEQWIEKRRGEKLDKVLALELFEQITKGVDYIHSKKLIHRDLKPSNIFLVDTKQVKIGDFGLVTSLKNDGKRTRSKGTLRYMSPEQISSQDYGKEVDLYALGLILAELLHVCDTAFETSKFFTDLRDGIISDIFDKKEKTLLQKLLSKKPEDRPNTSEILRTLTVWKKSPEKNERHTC
Sequence of Serine/threonine-protein kinase 38 (Homo sapiens) (Q15208 2-465 limits assumed): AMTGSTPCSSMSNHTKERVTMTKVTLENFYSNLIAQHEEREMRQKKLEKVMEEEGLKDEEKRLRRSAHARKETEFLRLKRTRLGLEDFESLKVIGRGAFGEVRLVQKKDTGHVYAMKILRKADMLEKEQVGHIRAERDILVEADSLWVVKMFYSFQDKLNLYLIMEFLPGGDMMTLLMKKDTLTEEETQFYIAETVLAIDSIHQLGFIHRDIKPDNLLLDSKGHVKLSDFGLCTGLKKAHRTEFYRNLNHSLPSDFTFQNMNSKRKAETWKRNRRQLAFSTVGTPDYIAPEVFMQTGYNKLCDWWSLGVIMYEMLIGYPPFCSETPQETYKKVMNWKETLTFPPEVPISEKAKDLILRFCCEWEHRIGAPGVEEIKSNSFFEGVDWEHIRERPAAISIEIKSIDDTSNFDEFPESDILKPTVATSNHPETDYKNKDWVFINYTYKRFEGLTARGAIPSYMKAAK

SMILES: CCN1CCN(Cc2ccc(NC(=O)c3ccc(C)c(Oc4ccnc5[nH]ccc45)c3)cc2C(F)(F)F)CC1
- inhibition [1]: -3.7%
- inhibition [2]: 73.3%
- inhibition [3]: 9.9%
- inhibition [4]: 33.9%
- inhibition [5]: 2.1%
- inhibition [6]: -1.6%

SMILES: CNc1cc(Oc2cc(C(=O)Nc3cc(-n4cnc(C)c4)cc(C(F)(F)F)c3)ccc2C)ncn1
- inhibition [7]: 50.2%

SMILES: CNc1cc(Oc2cc(C(=O)Nc3cc(N4CCN(C)CC4)cc(C(F)(F)F)c3)ccc2C)ncn1
- inhibition [7]: 30.2%

SMILES: CCN1CCN(Cc2ccc(NC(=O)c3ccc(C)c(/C=C/c4cnc5[nH]ccc5c4OC)c3)cc2C(F)(F)F)CC1
- inhibition [1]: 1.5%
- inhibition [2]: 24.3%
- inhibition [3]: -4.9%
- inhibition [4]: 30.6%
- inhibition [5]: -6.7%
- inhibition [6]: -9.3%
